Assay results reported in ChEMBL document CHEMBL3797138, “Discovery of a Selective and Potent Inhibitor of Mitogen-Activated Protein Kinase-Interacting Kinases 1 and 2 (MNK1/2) Utilizing Structure-Based Drug Design” (J Med Chem, 2016).
≈ marks a conversion by molar mass, not a printed value.

Columns and labels:
[1] = target: MAP kinase-interacting serine/threonine-protein kinase 1 (Homo sapiens, UniProt Q9BUB5); experiment: Inhibition of ERK2-activated full length wild type MNK1a (unknown origin) using biotin-SGSGKRREILSRRPSYR-NH2 as substrate after 2 hrs by HTRF assay
Outline: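 In-house full-length MNK1a (0.5 nM final) activated by full-length ERK2 (0.5 nM final). Biotin-crebtide 200 nM and ATP 200 µM. Buffer: 50 mM Hepes pH 7.5, 5 mM MgCl2, 0.05% BSA, 0.01% Tween-20, 1 mM DTT, 2.5% DMSO. Reaction run 2 h, then stopped with EDTA/KF buffer holding Eu-anti-phospho-creb (0.23 nM) and streptavidin-XL665 (50 nM). Read by HTRF after overnight development in the dark.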

[2] = target: MAP kinase-interacting serine/threonine-protein kinase 2 (Homo sapiens, UniProt Q9HBH9); experiment: Inhibition of N-terminal 6His-tagged recombinant human full length wild type MNK2b using biotin-SGSGKRREILSRRPSYR-NH2 as substrate after 1 hr by HTRF assay
Outline: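 Commercial full-length wild-type MNK2b at 1 nM final, with biotin-crebtide 200 nM and ATP 200 µM. Buffer: 50 mM Hepes pH 7.5, 5 mM MgCl2, 0.05% BSA, 0.01% Tween-20, 1 mM DTT, 2.5% DMSO. Stop/detection buffer: 20 mM EDTA, 0.1% BSA, 0.4 M KF, with Eu-anti-phospho-creb antibody 0.23 nM and SA-XL665 50 nM. Developed overnight in the dark at room temperature; HTRF read, excitation 320 nm, emission 665 nm.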

[3] = target: Cyclin-dependent kinase 1 (Homo sapiens, UniProt P06493); experiment: Inhibition of CDK1 (unknown origin)
[4] = target: Cyclin-dependent kinase 2 (Homo sapiens, UniProt P24941); experiment: Inhibition of CDK2 (unknown origin)
[5] = Solubility of the compound at pH 7.4 by high throughput assay; settings: buffer
[6] = Lipophilicity, log D of the compound at pH 7.4; settings: buffer
[7] = target: MAP kinase-interacting serine/threonine-protein kinase 1/2 (Homo sapiens, UniProt Q9HBH9+Q9BUB5); experiment: Inhibition of MNK1/2 in human KMS11-luc cells assessed as inhibition of EIF4E phosphorylation at S209 after 3 hrs by quantitative electrochemiluminescence assay; format: cell-based
Outline: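 KMS11-luc cells seeded at 300,000 cells/well and exposed to compounds for 3 h at 37 °C, 5% CO2, then lysed in well with Triton-based buffer. Lysate captured overnight at 4 °C on blocked ECL plates. Detection: anti-phospho-EIF4E (S209) antibody 1:200 plus sulfo-tag goat anti-rabbit 1:400, 2 h at room temperature, electrochemiluminescence read. Phospho-EIF4E signal normalized to total YB1 for EC50.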

[8] = Apparent permeability across apical to basolateral side in human Caco2 cells; settings: Caco-2
[9] = Efflux ratio of apparent permeability across basolateral to apical side over apical to basolateral side in human Caco2 cells; settings: Caco-2
[10] = target: Cyclin-dependent kinase 9 (Homo sapiens, UniProt P50750); experiment: Inhibition of CDK9 (unknown origin)
[11] = Antiproliferative activity against luciferase expressing human KMS11 cells after 5 days by CellTiter-Glo luminescent assay; format: functional, cell-based; settings: KMS-11, 120 h
Outline: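 KMS11-luc cells seeded at 2500 cells/well; compounds added 2 h after seeding, then incubated 5 days at 37 °C, 5% CO2. CellTiter-Glo added in equal volume, shaken 2 min, kept 10 min dark at room temperature, and luminescence read. EC50 fitted from % inhibition versus concentration (µM) with a four-parameter equation.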

[12] = target: Calcium/calmodulin-dependent protein kinase type II subunit delta (Homo sapiens, UniProt Q13557); experiment: Inhibition of CAMK2D (unknown origin)
[13] = target: T1, Receptor-type tyrosine-protein kinase FLT3 (Homo sapiens, UniProt P36888); experiment: Inhibition of FLT3 (unknown origin)
T1 sequence (P36888 whole entry): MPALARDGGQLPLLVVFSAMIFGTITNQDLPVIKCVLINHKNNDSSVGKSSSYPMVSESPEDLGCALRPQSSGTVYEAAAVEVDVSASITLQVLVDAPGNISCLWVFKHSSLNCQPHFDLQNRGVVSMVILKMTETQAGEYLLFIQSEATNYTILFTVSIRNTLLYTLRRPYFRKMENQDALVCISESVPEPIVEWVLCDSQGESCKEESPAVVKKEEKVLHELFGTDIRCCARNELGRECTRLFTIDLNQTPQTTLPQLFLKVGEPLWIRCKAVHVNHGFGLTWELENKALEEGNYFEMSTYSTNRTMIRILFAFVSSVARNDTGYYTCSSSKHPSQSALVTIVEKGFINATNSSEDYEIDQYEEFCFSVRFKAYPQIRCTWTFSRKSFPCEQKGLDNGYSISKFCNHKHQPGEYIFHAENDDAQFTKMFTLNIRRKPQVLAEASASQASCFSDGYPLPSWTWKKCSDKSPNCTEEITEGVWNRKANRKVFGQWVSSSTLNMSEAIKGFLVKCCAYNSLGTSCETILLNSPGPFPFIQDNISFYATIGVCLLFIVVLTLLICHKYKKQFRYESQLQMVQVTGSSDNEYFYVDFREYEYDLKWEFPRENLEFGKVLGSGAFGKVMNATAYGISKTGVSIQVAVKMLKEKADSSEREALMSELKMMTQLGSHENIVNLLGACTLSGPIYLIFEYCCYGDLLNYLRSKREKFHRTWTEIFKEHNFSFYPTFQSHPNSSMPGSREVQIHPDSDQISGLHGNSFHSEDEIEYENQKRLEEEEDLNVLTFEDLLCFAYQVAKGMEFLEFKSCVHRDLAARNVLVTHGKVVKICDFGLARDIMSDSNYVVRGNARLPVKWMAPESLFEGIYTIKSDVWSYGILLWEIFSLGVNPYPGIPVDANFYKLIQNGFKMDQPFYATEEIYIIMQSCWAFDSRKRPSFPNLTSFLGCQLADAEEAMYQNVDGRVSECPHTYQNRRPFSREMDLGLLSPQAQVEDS

[14] = target: Serine/threonine-protein kinase pim-2 (Homo sapiens, UniProt Q9P1W9); experiment: Inhibition of PIM2 (unknown origin)
[15] = target: Rho-associated protein kinase 2 (Homo sapiens, UniProt O75116); experiment: Inhibition of ROCK2 (unknown origin)
[16] = Inhibition of CYP450 (unknown origin); format: ADME, Homo sapiens
[17] = Intrinsic clearance in rat liver microsomes; format: ADME
[18] = Hepatic extraction ratio in rat liver microsomes; format: ADME; settings: read-out: ERH

MAP kinase-interacting serine/threonine-protein kinase 2, sequence (Q9HBH9 whole entry): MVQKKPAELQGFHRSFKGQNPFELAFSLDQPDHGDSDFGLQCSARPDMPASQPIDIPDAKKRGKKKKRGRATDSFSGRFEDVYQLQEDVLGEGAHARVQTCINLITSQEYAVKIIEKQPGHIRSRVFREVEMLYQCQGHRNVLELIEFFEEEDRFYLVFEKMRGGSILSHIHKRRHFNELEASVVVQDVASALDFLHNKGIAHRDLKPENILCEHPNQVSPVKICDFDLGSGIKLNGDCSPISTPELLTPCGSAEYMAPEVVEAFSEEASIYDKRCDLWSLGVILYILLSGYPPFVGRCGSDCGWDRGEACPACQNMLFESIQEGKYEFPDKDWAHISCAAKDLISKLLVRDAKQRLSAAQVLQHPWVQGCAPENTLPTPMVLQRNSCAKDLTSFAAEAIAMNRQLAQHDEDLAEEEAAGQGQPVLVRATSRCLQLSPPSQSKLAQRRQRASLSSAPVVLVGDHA
MAP kinase-interacting serine/threonine-protein kinase 1, sequence (Q9BUB5 whole entry): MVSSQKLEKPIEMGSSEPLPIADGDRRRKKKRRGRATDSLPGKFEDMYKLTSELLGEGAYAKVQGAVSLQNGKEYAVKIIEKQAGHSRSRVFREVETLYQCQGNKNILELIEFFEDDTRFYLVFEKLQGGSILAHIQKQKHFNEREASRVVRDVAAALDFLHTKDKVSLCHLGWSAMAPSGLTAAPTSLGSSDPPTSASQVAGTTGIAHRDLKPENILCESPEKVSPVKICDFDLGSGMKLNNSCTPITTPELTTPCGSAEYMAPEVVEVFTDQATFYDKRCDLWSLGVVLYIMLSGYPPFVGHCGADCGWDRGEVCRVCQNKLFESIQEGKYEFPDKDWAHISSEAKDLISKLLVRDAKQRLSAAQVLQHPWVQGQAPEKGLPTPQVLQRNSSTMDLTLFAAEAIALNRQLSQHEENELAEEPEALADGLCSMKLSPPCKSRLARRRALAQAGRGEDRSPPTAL
Cyclin-dependent kinase 1, sequence (P06493 whole entry): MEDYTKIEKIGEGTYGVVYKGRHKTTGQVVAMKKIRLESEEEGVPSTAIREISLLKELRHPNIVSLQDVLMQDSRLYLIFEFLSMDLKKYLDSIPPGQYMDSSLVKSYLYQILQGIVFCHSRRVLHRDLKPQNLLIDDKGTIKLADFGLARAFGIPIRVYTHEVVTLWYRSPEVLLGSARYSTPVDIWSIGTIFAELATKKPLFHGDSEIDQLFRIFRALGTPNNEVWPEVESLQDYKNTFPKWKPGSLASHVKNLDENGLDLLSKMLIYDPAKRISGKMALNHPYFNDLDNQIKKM
Cyclin-dependent kinase 9, sequence (P50750 whole entry): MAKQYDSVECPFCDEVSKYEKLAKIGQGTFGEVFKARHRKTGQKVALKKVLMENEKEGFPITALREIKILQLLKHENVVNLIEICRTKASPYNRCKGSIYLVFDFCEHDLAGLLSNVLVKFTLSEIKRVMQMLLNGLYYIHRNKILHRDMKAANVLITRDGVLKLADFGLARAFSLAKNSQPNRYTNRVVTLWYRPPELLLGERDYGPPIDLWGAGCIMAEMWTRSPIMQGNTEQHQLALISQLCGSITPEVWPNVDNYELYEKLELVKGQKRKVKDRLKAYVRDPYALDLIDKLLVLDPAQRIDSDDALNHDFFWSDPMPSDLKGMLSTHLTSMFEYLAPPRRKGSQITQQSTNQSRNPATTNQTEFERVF
Calcium/calmodulin-dependent protein kinase type II subunit delta, sequence (Q13557 whole entry): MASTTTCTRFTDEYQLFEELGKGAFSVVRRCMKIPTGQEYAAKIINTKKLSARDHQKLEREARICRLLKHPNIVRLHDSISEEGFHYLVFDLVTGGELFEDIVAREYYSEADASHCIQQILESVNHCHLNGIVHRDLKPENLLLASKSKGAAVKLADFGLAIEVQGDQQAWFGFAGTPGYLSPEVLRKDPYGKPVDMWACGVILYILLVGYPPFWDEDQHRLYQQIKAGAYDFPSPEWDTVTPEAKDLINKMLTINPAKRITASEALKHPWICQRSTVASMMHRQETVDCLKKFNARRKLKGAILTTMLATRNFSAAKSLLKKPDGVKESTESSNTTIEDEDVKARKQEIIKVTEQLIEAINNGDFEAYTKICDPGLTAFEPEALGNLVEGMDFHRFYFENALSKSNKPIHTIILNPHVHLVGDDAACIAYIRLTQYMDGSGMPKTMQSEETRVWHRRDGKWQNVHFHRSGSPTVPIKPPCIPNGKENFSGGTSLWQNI
Rho-associated protein kinase 2, sequence (O75116 whole entry): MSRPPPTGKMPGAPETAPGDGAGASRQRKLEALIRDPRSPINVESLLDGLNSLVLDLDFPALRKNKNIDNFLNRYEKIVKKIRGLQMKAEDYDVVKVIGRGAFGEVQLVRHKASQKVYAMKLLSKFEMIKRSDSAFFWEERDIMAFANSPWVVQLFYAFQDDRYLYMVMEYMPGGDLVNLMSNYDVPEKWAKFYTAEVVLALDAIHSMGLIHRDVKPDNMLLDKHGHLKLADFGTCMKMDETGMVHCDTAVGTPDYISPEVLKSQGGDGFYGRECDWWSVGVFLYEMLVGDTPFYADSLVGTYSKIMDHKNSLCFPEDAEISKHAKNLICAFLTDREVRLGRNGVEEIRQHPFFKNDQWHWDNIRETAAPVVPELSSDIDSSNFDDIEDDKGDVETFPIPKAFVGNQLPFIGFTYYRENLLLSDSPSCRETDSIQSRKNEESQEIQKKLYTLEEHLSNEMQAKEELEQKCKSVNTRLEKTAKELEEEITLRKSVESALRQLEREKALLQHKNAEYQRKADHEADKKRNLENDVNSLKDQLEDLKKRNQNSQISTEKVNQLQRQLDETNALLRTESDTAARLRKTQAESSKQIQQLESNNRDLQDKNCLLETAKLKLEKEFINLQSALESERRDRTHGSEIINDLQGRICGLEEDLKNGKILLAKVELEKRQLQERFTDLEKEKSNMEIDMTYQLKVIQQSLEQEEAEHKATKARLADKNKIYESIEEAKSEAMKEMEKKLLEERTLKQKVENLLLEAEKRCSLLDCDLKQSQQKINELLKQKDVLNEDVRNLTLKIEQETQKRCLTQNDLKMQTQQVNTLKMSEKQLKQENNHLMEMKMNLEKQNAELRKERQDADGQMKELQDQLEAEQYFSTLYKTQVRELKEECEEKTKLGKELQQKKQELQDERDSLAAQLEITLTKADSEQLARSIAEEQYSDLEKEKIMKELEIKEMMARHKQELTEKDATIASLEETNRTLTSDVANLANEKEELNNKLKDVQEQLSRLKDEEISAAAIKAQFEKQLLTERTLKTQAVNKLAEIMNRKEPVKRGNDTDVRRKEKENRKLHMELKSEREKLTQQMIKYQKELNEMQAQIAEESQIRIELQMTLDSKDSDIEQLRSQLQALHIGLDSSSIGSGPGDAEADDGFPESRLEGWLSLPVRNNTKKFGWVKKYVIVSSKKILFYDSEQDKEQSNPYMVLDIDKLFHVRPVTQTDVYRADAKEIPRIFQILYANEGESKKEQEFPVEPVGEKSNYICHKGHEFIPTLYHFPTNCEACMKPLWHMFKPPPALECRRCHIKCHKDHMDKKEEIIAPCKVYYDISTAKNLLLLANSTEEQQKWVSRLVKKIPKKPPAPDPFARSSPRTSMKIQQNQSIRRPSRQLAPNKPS
Serine/threonine-protein kinase pim-2, sequence (Q9P1W9 whole entry): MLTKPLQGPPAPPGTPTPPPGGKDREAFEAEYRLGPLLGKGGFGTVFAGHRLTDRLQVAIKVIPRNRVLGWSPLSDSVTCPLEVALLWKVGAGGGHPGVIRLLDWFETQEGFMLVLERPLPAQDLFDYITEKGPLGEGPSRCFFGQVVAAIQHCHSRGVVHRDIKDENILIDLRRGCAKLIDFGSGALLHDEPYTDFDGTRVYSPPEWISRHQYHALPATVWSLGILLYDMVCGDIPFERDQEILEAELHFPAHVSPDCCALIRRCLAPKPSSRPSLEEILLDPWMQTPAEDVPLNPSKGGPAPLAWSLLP

| SMILES | IC50 [1] | IC50 [2] | IC50 [3] | IC50 [4] | solubility [5] | logD [6] | EC50 [7] | Papp A→B [8] | efflux ratio [9] | IC50 [10] | EC50 [11] | IC50 [12] | IC50 [13] | IC50 [14] | IC50 [15] | IC50 [16] | CLint [17] | hepatic extraction ratio [18] |
| --- | --- | --- | --- | --- | --- | --- | --- | --- | --- | --- | --- | --- | --- | --- | --- | --- | --- | --- |
| Nc1ncccc1-c1nc2ccccc2[nH]1 | 700 nM | 900 nM | 10000 nM | 25000 nM | 300 µM (≈ 63.1 µg/mL) | 3 |  |  |  |  |  |  |  |  |  |  |  |  |
| CN(C)C(=O)c1cccc(-c2cnc(N)c(-c3nc4ccccc4[nH]3)c2)c1 | 36 nM | 34 nM | 1000 nM | 5700 nM |  | 4.2 |  |  |  |  |  |  |  |  |  |  |  |  |
| CN(C)C(=O)c1cccc(-c2cnc(N)c(-c3nc4cccc(N5CCNCC5)c4[nH]3)c2)c1 | 4 nM | 2 nM | 1000 nM | 4000 nM | 102 µM (≈ 45 µg/mL) | 1.8 | 130 nM | 4 ×10⁻⁶ cm/s | 3.6 |  |  |  |  |  |  |  |  |  |
| C[C@H]1CN(c2cccc3nc(-c4nc(-c5cccc(C(=O)N(C)C)c5)cnc4N)n(C)c23)CCN1 | 1.5 nM | 0.7 nM | 1000 nM | 3400 nM |  |  | 3 nM |  |  |  |  |  |  |  |  |  |  |  |
| CN(C)C(=O)c1cccc(-c2cnc(N)c(-c3nc4cccc(N5CCNCC5)c4[nH]3)n2)c1 | 80 nM | 20 nM | 1700 nM | 11000 nM | 70 µM (≈ 31 µg/mL) | 1.9 | 50 nM | 0.7 ×10⁻⁶ cm/s | 87 |  |  |  |  |  |  |  |  |  |
| CN(C)C(=O)c1cccc(-c2cnc(N)c(-c3nc4cccc(N5CCNCC5)c4n3C)n2)c1 | 2 nM | 1 nM | 500 nM | 1400 nM | 254 µM (≈ 116 µg/mL) | 1.1 | 5 nM | 9 ×10⁻⁶ cm/s | 2.3 |  |  |  |  |  |  |  |  |  |
| Nc1ncc(-c2ccccc2)cc1-c1nc2ccccc2[nH]1 | 120 nM | 720 nM | 160 nM | 1300 nM |  | > 4.2 |  |  |  |  |  |  |  |  |  |  |  |  |
| C[C@H]1CN(c2cccc3nc(-c4nc(-c5cc(C(=O)N(C)C)ccn5)cnc4N)n(C)c23)CCN1 | 3 nM | 3 nM | > 25000 nM | > 25000 nM | 220 µM (≈ 104 µg/mL) | 1.9 | 0.6 nM | 5 ×10⁻⁶ cm/s | 5 | > 25000 nM | 1700 nM | 690 nM | 280 nM | 730 nM | 370 nM | > 40000 nM | 32 µL/min/mg | 0.54 |
| CC(=O)C1=C(O)C=C2Oc3c(C(N)=O)c(O)cc(O)c3[C@]2(C)C1=O |  |  |  |  |  |  |  |  |  |  | > 10000 nM |  |  |  |  |  |  |  |
